The record followed here is ChEMBL document CHEMBL1926521, “Arylcyanoacrylamides as inhibitors of the Dengue and West Nile virus proteases” (Bioorg Med Chem, 2011).

The structures appear in SMILES notation. The source made the active and inactive calls. The calls are words filed in the database; no cut-off is given here.

The subject of one assay is Dengue virus. The assay can be described thus: Inhibition of Dengue virus NS2B-NS3 protease expressed in Escherichia coli BL21 lambda (DE3) using Abz-NleKRRS-3-(NO2)Y as substrate at 50 uM preincubated for 15 mins before substrate addition measured up to 15 mins by spectrofluorimetry. In a few lines: (§1)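 Single-concentration screen against His-tagged NS2B-NS3 protease (Ni²⁺-affinity purified from E. coli). Enzyme was 100 nM for Dengue or 150 nM for West Nile. Inhibitor at 50 µM was preincubated 15 min with enzyme, then internally quenched FRET substrate (final 50 µM) was added. Read at ex 320/em 405 nm for 15 min. Rate taken as RFU/s; % inhibition is the mean of triplicates.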

Another assay concerns West Nile virus. The assay can be described thus: Inhibition of West Nile virus NS2B-NS3 protease expressed in Escherichia coli BL21 lambda (DE3) using Abz-GLKRGG-3-(NO2)Y as substrate at 50 uM preincubated for 15 mins before substrate addition measured up to 15 mins by spectrofluorimetry. The procedure, abridged:
as §1

In the next assay the target is Prothrombin (Homo sapiens, UniProt P00734). The experiment in a line: Inhibition of human thrombin using Boc-VPR-AMC as substrate at 25 uM preincubated for 15 mins before substrate addition measured up to 10 mins by spectrofluorimetry.

In the case of `N#C/C(=C\c1cccnc1)C(N)=O`, the inhibition result in the assay with Dengue virus, in the assay on West Nile virus and on Prothrombin was “inactive” throughout.

Regarding `N#C/C(=C\c1ccc([N+](=O)[O-])cc1)C(N)=O`, the inhibition entry with Dengue virus and at Prothrombin was “inactive” each time. This compound also gave an inhibition with West Nile virus of 10.5%.

With `N#C/C(=C\c1ccc(Cl)cc1Cl)C(N)=O`, the values for the inhibition with Dengue virus, in the assay on West Nile virus and at Prothrombin were 14.7%, 10.7% and 8.5%, respectively.

Turning to `CC(C)/C(=C(/C#N)C(N)=O)c1ccccc1`, the inhibition entry with Dengue virus and in the assay with West Nile virus was “inactive” throughout. This compound yielded an inhibition on Prothrombin of 16.7%.

In the case of `CN(C)c1ccc(/C=C(\C#N)C(N)=O)cc1`, the figures for the inhibition in the assay with Dengue virus, in the assay on West Nile virus and against Prothrombin were 35.1%, 46% and 21.6%, respectively.

Take `COc1ccc(/C=C(\C#N)C(N)=O)cc1OC`: the inhibition in the assay on Dengue virus was 19.2%; in the assay with West Nile virus, 22%; on Prothrombin it was 20%.

With `CN(C)c1ccc(/C=C(\C#N)C(=O)NCc2ccccn2)cc1`, the inhibition in the assay on Dengue virus turned out to be 25.3%; in the assay with West Nile virus, 21.3%. Besides, the inhibition result at Prothrombin was “inactive”.

`N#C/C(=C\c1ccc(Br)cc1)C(=O)NC1CC1`: the inhibition with Dengue virus was 10.9%; in the assay with West Nile virus, 22.6%. For the same compound, the inhibition entry at Prothrombin was “inactive”.

For the compound `N#C/C(=C\c1ccc(N2CCCCC2)cc1)C(N)=O`, the values for the inhibition in the assay on Dengue virus, in the assay with West Nile virus and on Prothrombin were 14%, 24.2% and 20%, respectively.

Consider `COC(=O)[C@H](CO)NC(=O)/C(C#N)=C/c1ccc(OC)cc1`, for which the results for the inhibition in the assay with Dengue virus, with West Nile virus and against Prothrombin were 20.3%, 21.1% and 21.4%, respectively.

`CN(C)c1ccc(CC(C#N)C(N)=O)cc1` (stereo not drawn): the inhibition in the assay with Dengue virus turned out to be 7.1%; with West Nile virus, 16.2%. Also, the inhibition result on Prothrombin is “inactive”.

As to `N#CC(Cc1ccc(N2CCOCC2)cc1)C(N)=O` (stereo not drawn), the inhibition entry with Dengue virus and at Prothrombin was “inactive” throughout. For the same compound, the inhibition with West Nile virus amounted to 7.9%.

Turning to `N#C/C(=C\c1c[nH]c2ccccc12)C(N)=O`, the inhibition came to 23.7% in the assay on Dengue virus, 33.4% in the assay with West Nile virus and 16.4% against Prothrombin.

`N#C/C(=C\c1ccc(Br)o1)C(=O)NC1CC1`: the values for the inhibition with Dengue virus, with West Nile virus and against Prothrombin were 15.6%, 23.9% and 26.9%, respectively.

Take `N#C/C(=C\c1ccc(Br)cc1)C(N)=O`: the results for the inhibition in the assay with Dengue virus, in the assay on West Nile virus and against Prothrombin were 11.6%, 15.9% and 13.6%, respectively.

As to `CCN(CC)C(=O)/C(C#N)=C/c1cc(O)c(O)c([N+](=O)[O-])c1`, the inhibition was 21% with Dengue virus, 32.4% with West Nile virus and 21.9% on Prothrombin.

In the case of `CC(=C\c1ccccc1)/C=C(\C#N)C(=O)NCC1CCCO1` (stereo not drawn), the inhibition in the assay on Dengue virus worked out at 36.8%; with West Nile virus, 30.1%; against Prothrombin, 28.7%.

For the compound `CN(C)c1ccc(/C=C(\C#N)C(N)=S)cc1`, the inhibition entry in the assay on Dengue virus and with West Nile virus was “inactive” each time. This compound showed an inhibition against Prothrombin of 13.7%.

As for `CN(C)c1ccc(C=C(C#N)C#N)cc1`, the inhibition was determined as 8.7% in the assay with Dengue virus, 8.8% with West Nile virus and 16.3% at Prothrombin.

As for `N#C/C(=C\c1ccc(F)cc1)C(N)=O`, the inhibition came to 22.5% in the assay on Dengue virus, 16% with West Nile virus and 7.9% on Prothrombin.

As for `CCC/C(=C(\C#N)C(N)=O)c1ccccc1`, the inhibition with Dengue virus was found to be 7.6%; with West Nile virus it was 16%; at Prothrombin, 6.9%.

On to `CN(C)c1ccc(/C=C(\C#N)C(=O)NCC2CCCO2)cc1` (stereo not drawn), for which the inhibition was 23.3% in the assay with Dengue virus, 28.1% in the assay with West Nile virus and 19.8% on Prothrombin.

For the compound `CN(C)c1ccc(/C=C(\C#N)C(=O)N2CCOCC2)cc1`, the inhibition in the assay on Dengue virus is 43.3%; in the assay on West Nile virus, 38.1%; on Prothrombin, 25.1%.

In the case of `CCC/C(=C(/C#N)C(N)=O)c1ccccc1`, the figures for the inhibition in the assay on Dengue virus, with West Nile virus and against Prothrombin were 6.7%, 15.3% and 11.1%, respectively.

Regarding `N#C/C(=C\c1ccc(O)cc1)C(=O)NCc1ccccn1`, the values for the inhibition with Dengue virus, in the assay on West Nile virus and at Prothrombin were 46.6%, 41.8% and 18.9%, respectively.

Consider `COc1cc(/C=C(\C#N)C(N)=O)ccc1O`, for which the inhibition in the assay with Dengue virus is 43.2%; with West Nile virus it was 42.9%; against Prothrombin it was 17.4%.

As for `CN1CCN(c2ccc(/C=C(\C#N)C(=O)NC3CC3)cc2)CC1`, the figures for the inhibition with Dengue virus, in the assay on West Nile virus and at Prothrombin were 37.4%, 47.8% and 21.8%, respectively.

Turning to `N#C/C(=C\c1ccc(C(=O)N2CCCCC2)cc1)C(N)=O`, the values for the inhibition with Dengue virus and in the assay with West Nile virus were 22.3% and 24%, respectively. The inhibition entry on Prothrombin was “inactive”.

For the compound `C/C(=C(/C#N)C(N)=O)c1ccc(O)cc1`, the inhibition is 16.8% in the assay on Dengue virus and 21.9% with West Nile virus. For the same compound, the inhibition result on Prothrombin is “inactive”.

On to `CN(C)c1ccc(/C=C(\C#N)C(=O)NC2CC2)cc1`, for which the inhibition with Dengue virus came out at 22.6%; with West Nile virus, 33.2%; against Prothrombin it was 23.7%.

In the case of `COc1cc(CC(C#N)C(N)=O)cc(OC)c1OC` (stereo not drawn), the inhibition entry in the assay with Dengue virus, in the assay on West Nile virus and on Prothrombin was “inactive” throughout.

For the compound `N#C/C(C(N)=O)=C1\CCc2ccccc21`, the inhibition with Dengue virus was determined as 23.2%; with West Nile virus, 24.1%; against Prothrombin it was 10.3%.

In the case of `CC(=O)Oc1ccc(/C=C(\C#N)C(N)=O)cc1`, the inhibition amounted to 43.1% with Dengue virus, 28.8% with West Nile virus and 24.4% against Prothrombin.

As to `N#C/C(=C\c1cccc(O)c1)C(N)=O`, the inhibition with Dengue virus stood at 15.7%; with West Nile virus, 18.1%; at Prothrombin it was 9.8%.

With `C/C(=C\c1ccccc1)CC(C#N)C(N)=O` (stereo not drawn), the inhibition result in the assay with Dengue virus, with West Nile virus and at Prothrombin was “inactive” throughout.

As to `COc1cc(/C=C(\C#N)C(N)=O)cc(OC)c1OC`, the results for the inhibition with Dengue virus, with West Nile virus and against Prothrombin were 15.6%, 19.3% and 17.8%, respectively.

For the compound `CC(C)c1ccc(/C=C(\C#N)C(N)=O)cc1`, the inhibition in the assay on Dengue virus is 23%; in the assay on West Nile virus, 24.6%; against Prothrombin, 19.4%.

For the compound `N#CC(Cc1c[nH]c2ccccc12)C(N)=O` (stereo not drawn), the inhibition result in the assay with Dengue virus, in the assay with West Nile virus and on Prothrombin was “inactive” each time.

Regarding `N#C/C(=C\c1ccccc1)C(N)=O`, the results for the inhibition in the assay with Dengue virus, in the assay with West Nile virus and against Prothrombin were 15%, 9.3% and 12.5%, respectively.

Take `N#C/C(=C\c1cccc(C(=O)NC2CC2)c1)C(=O)NC1CC1`: the inhibition came out at 10.8% with Dengue virus, 19.1% in the assay on West Nile virus and 8% against Prothrombin.

For the compound `N#C/C(=C\c1ccc(Br)s1)C(N)=O`, the inhibition with Dengue virus worked out at 20.2%; in the assay with West Nile virus it was 19.2%; at Prothrombin it was 26.3%.

A word on the inhibition: it is how much of the control response was suppressed.
